Columns and labels:
GlnA4Sc = molecular target: T1, GlnA4Sc (Streptomyces coelicolor, UniProt O88070); test: GlnA4Sc enzyme activity assay; format: biochemical
T1 sequence (O88070 1-462): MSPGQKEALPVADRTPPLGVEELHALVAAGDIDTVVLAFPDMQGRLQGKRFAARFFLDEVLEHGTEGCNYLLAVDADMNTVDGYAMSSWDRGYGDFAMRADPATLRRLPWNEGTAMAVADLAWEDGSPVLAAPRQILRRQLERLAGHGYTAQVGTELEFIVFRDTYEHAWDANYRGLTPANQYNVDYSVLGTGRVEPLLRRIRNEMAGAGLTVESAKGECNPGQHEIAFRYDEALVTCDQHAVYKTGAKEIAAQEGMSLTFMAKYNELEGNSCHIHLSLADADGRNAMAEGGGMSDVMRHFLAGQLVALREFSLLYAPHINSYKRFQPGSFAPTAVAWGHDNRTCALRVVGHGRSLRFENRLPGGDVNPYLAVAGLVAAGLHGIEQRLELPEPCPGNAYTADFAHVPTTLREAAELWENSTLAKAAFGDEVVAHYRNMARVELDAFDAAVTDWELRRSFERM

GlnA1Mt = GlnA1Mt (Mycobacterium tuberculosis, UniProt P9WN39); format: biochemical; conditions: at 5 mM (SI Figure 2)
S. coelicolor M145 = test: S. coelicolor growth assay; format: cell-based, Streptomyces coelicolor
In short: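 S. coelicolor M145 grown in defined Evans medium with 25 mM ammonium chloride, L-glutamine or ethanolamine hydrochloride as sole nitrogen source. Test compound added at final 100, 50, 25, 12.5, 6.25, 3.125, 1.562, 0.781 or 0 μM. Cultures shaken at 180 rpm for 7 days at 30 °C. Phase-contrast images taken at x400; hyphae thickness used to quantify growth.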

GlnA1Mt, sequence (P9WN39 whole entry): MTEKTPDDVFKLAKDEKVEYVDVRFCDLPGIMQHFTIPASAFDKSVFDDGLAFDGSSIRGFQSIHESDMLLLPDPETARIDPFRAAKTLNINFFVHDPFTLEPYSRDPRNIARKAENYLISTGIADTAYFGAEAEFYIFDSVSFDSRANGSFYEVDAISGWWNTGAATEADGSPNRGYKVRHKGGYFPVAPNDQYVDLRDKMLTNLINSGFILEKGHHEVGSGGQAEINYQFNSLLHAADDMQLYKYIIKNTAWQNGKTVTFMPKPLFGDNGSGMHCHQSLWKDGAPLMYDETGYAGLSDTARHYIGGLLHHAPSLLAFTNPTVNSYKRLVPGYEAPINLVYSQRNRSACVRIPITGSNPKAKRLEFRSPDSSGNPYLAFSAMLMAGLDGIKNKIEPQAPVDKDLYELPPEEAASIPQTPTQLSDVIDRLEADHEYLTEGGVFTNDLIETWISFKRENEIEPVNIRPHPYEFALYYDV

With `N=S(=O)(CCO)CC[C@H](N)C(=O)O` (stereo partly drawn) [7 a, (2S)‐2‐Amino‐4‐(2‐hydroxyethylsulfonimidoyl)butanoic acid] the IC50 (GlnA4Sc) was 2170 µM.
`N=S(=O)(CCCO)CC[C@H](N)C(=O)O` (stereo partly drawn) [7 b, (2S)‐2‐Amino‐4‐(3‐hydroxypropylsulfonimidoyl)butanoic acid] was tested, and the IC50 (GlnA4Sc) was 12.3 µM, the “Activity against GlnA1Mt (in words)” value (GlnA1Mt) was “neither 7 b nor 8 showed activity” and the “Hyphae thickness with additional glutamine (rescue)” value (S. coelicolor M145; 100 μM inhibitor, additional glutamine as alternative nitrogen source) was 1.11 μm. For the same molecule, the “Non-specific toxic effects (in words)” value (S. coelicolor M145; 100 μM, glutamine rescue control experiment) was “excludes any non‐specific toxic effects” and the “Size of mycelial agglomerates (in words)” value (S. coelicolor M145; lowest tested concentration 0.78 μM, ethanolamine as nitrogen source) was “reduced the size of the mycelial agglomerates”.
With `N=S(=O)(CCCCO)CC[C@H](N)C(=O)O` (stereo partly drawn) [7 c, (2S)‐2‐Amino‐4‐(4‐hydroxybutylsulfonimidoyl)butanoic acid] the IC50 (GlnA4Sc) was 79.3 µM.
For `CS(=O)(CC[C@H](N)C(=O)O)=NCCO` (stereo partly drawn) [compound 8, (2S)‐2‐Amino‐4‐(N‐(2‐hydroxyethyl)‐methylsulfonimidoyl)butanoic acid], the IC50 (GlnA4Sc) was 659 µM, the “Inhibition of GlnA4Sc activity (in words)” value (GlnA4Sc; Figure 1a/1b) was “inhibited” and the “Activity against GlnA1Mt (in words)” value (GlnA1Mt) was “neither 7 b nor 8 showed activity”.
